Laboratory results taken from ChEMBL document CHEMBL1154414, “In vitro and in vivo activities of T-705 against arenavirus and bunyavirus infections” (Antimicrob Agents Chemother, 2007).

Columns and labels:
Pichinde virus [1] = test: Antiviral activity against Pichinde virus An 4763 infected Syrian golden hamster assessed as animals with detectable virus level in liver at 50 mg/kg, po twice daily for 7 days administered 24 hrs post viral-challenge measured on day 7 of viral infection; assay type: functional
Outline: (§1)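 Hamsters (groups of 15, placebo 25-30) were dosed orally by gavage twice daily (drug suspended in 0.4% CMC) after bilateral intraperitoneal challenge with 65 PFU. Five per group were killed on day 7. Liver homogenate or serum was serially diluted onto triplicate B-SC-1 wells, CPE was read at 6-8 days, and the 50% endpoint was taken. Range was 2.8-9.5 log10 CCID50/0.1 g or 0.1 ml, with undetectable assigned <2.8.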

Punta Toro virus [2] = test: Antiviral activity against 50 PFU Punta Toro virus Adames infected C57BL/6 mouse assessed as mean day of death at 30 mg/kg, po twice daily for 5 days administered 24 hrs post viral challenge; assay type: functional
Outline: (§2)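 Groups of 15 mice (25–30 placebo) were inoculated subcutaneously with PTV. Drug in 0.4% carboxymethylcellulose was given by oral gavage twice daily.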

Junin virus = test: Antiviral activity against Junin virus Candid-1 in Vero cells assessed as inhibition of virus-induced visual cytopathic effect after 7 to 8 days; assay type: functional, organism-based; settings: Mammarenavirus juninense, Candid-1, Vero
Punta Toro virus [3] = test: Antiviral activity against 5000 PFU Punta Toro virus Adames infected C57BL/6 mouse assessed as mean viral titer per 0.1 mL of serum at 10 mg/kg, po twice daily administered 24 hrs post viral challenge measured on day 3 of viral infection; assay type: functional
Outline: (§3)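 Mice were infected subcutaneously with PTV and dosed by oral gavage twice daily; 5 per group (10 placebo) were killed on day 3 or 4. Liver homogenate or serum was serially diluted onto triplicate LLC-MK2 monolayers, and CPE was read 6–8 days later. 50% endpoints gave log10 CCID50 per 0.1 g liver or 0.1 ml serum. Detection range was 2.8–9.5; undetectable samples were assigned <2.8.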

Pichinde virus [4] = test: Antiviral activity against Pichinde virus An 4763 infected Syrian golden hamster assessed as mean day of death at 40 mg/kg, po twice daily for 7 days administered 4 hrs before viral-challenge; assay type: functional
Outline: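 Groups of 15 hamsters (placebo 25-30) were challenged intraperitoneally (bilateral, 65 PFU) and dosed twice daily by oral gavage in 0.4% CMC for 5 to 7 days.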

Punta Toro virus [5] = test: Antiviral activity against 500 PFU Punta Toro virus Adames infected C57BL/6 mouse assessed as mean viral titer per 0.1 mL of serum at 30 mg/kg, po twice daily administered 24 hrs post viral challenge measured on day 3 of viral infection; assay type: functional; outline: as §3
Punta Toro virus [6] = test: Antiviral activity against 5000 PFU Punta Toro virus Adames infected C57BL/6 mouse assessed as animals with detectable virus level in liver at 30 mg/kg, po twice daily administered 24 hrs post viral challenge measured on day 3 of viral infection; assay type: functional; outline: as §3
La Crosse virus = test: Antiviral activity against La Crosse virus assessed as inhibition of virus-induced visual cytopathic effect after 3 to 5 days; assay type: functional, organism-based
Outline: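 Virus diluted in 2% FBS medium was added with half-log drug dilutions at infection. Plates were incubated at 37°C, 5% CO2, until maximal CPE in infected controls, then scored visually 3–5 days post-infection. EC50 was derived by regression analysis.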

Punta Toro virus [7] = test: Antiviral activity against 500 PFU Punta Toro virus Adames infected C57BL/6 mouse assessed as mean day of death at 10 mg/kg, po twice daily for 5 days administered 24 hrs post viral challenge; assay type: functional; outline: as §2
Punta Toro virus [8] = test: Antiviral activity against 50 PFU Punta Toro virus Adames infected C57BL/6 mouse assessed as animals with detectable virus level in liver at 30 mg/kg, po twice daily administered 24 hrs post viral challenge measured on day 3 of viral infection; assay type: functional
Outline: (§4)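 T-705 was suspended in 0.4% carboxymethylcellulose and given by oral gavage twice daily. Mice were infected subcutaneously with PTV. Five mice per group (10 placebo) were sacrificed on day 3 or 4. Liver homogenate or serum was serially diluted onto triplicate LLC-MK2 monolayers, and CPE was read at 6–8 days. The detection limit was 2.8 log10 CCID50 per 0.1 g liver or 0.1 ml serum.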

Punta Toro virus [9] = test: Antiviral activity against 50 PFU Punta Toro virus Adames infected C57BL/6 mouse assessed as mean viral titer per 0.1 g of liver at 30 mg/kg, po twice daily administered 24 hrs post viral challenge measured on day 3 of viral infection; assay type: functional
Outline: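 Mice were infected subcutaneously with PTV and dosed by oral gavage twice daily with drug in 0.4% CMC. Five per group (10 placebo) were sacrificed on day 3 or 4. Serially diluted liver homogenate or serum went into triplicate LLC-MK2 wells, and CPE 50% endpoints were read at 6–8 days. The range was 2.8–9.5 log10 CCID50/0.1 g or 0.1 ml, with undetectable samples set to 2.8 and saturated samples to 9.5.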

Rift Valley fever virus = test: Antiviral activity against Rift Valley fever virus MP-12 assessed as inhibition of virus-induced visual cytopathic effect after 3 to 5 days; assay type: functional, organism-based
Outline: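 Virus in medium with 2% FBS was used at the CCID50 that gave maximal CPE. Half-log drug dilutions (DMSO stock, ≤1% DMSO at the top concentration) were added at infection. EC50 was derived by regression analysis.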

Pichinde virus [10] = test: Antiviral activity against Pichinde virus An 4763 infected Syrian golden hamster assessed as animals with detectable virus level in serum at 50 mg/kg, po twice daily for 7 days administered 24 hrs post viral-challenge measured on day 7 of viral infection; assay type: functional; outline: as §1
Pichinde virus [11] = test: Antiviral activity against Pichinde virus An 4763 infected Syrian golden hamster assessed as mean viral titer per 0.1 mL of serum at 50 mg/kg, po twice daily for 7 days administered 24 hrs post viral-challenge measured on day 7 of viral infection; assay type: functional; outline: as §1
Pichinde virus [12] = test: Antiviral activity against Pichinde virus An 4763 infected Syrian golden hamster assessed as mean viral titer per 0.1 mL of serum at 40 mg/kg, po twice daily for 7 days administered 4 hrs before viral-challenge measured on day 7 of viral infection; assay type: functional
Punta Toro virus [13] = test: Antiviral activity against 500 PFU Punta Toro virus Adames infected C57BL/6 mouse assessed as animals with detectable virus level in liver at 10 mg/kg, po twice daily administered 24 hrs post viral challenge measured on day 3 of viral infection; assay type: functional; outline: as §4
Pichinde virus [14] = test: Antiviral activity against Pichinde virus An 4763 infected Syrian golden hamster assessed as mean serum ALT levels at 20 mg/kg, po twice daily for 7 days administered 24 hrs post viral-challenge measured on day 7 of viral infection; assay type: functional
Outline: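 Hamsters were challenged intraperitoneally (bilateral, 65 PFU) and given twice-daily oral gavage doses (0.4% CMC vehicle). Five per group were sacrificed on day 7 and serum was collected. Serum ALT activity was measured by kinetic assay. Three sham-infected animals set the baselines.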

Punta Toro virus [15] = test: Antiviral activity against 5000 PFU Punta Toro virus Adames infected C57BL/6 mouse assessed as mean viral titer per 0.1 g of liver at 10 mg/kg, po twice daily administered 24 hrs post viral challenge measured on day 3 of viral infection; assay type: functional; outline: as §3
Punta Toro virus [16] = test: Antiviral activity against 50 PFU Punta Toro virus Adames infected C57BL/6 mouse assessed as animals with detectable virus level in liver at 10 mg/kg, po twice daily administered 24 hrs post viral challenge measured on day 3 of viral infection; assay type: functional; outline: as §4
Punta Toro virus [17] = test: Antiviral activity against 5000 PFU Punta Toro virus Adames infected C57BL/6 mouse assessed as animals with detectable virus level in serum at 30 mg/kg, po twice daily administered 24 hrs post viral challenge measured on day 3 of viral infection; assay type: functional; outline: as §3

SMILES | Activity (Pichinde virus [1]) [%] | Activity (Punta Toro virus [2]) [days] | EC50 (Junin virus) [µM] | log10CCID50 (Punta Toro virus [3]) | Activity (Pichinde virus [4]) [days] | log10CCID50 (Punta Toro virus [5]) | Activity (Punta Toro virus [6]) [%] | EC50 (La Crosse virus) [µM] | Activity (Punta Toro virus [7]) [days] | Activity (Punta Toro virus [8]) [%] | log10CCID50 (Punta Toro virus [9]) | EC50 (Rift Valley fever virus) [µM] | Activity (Pichinde virus [10]) [%] | log10CCID50 (Pichinde virus [11]) | log10CCID50 (Pichinde virus [12]) | Activity (Punta Toro virus [13]) [%] | Activity (Pichinde virus [14]) [IU/L] | log10CCID50 (Punta Toro virus [15]) | Activity (Punta Toro virus [16]) [%] | Activity (Punta Toro virus [17]) [%]
NC(=O)c1nc(F)cnc1O [FAVIPIRAVIR] | 100 | >21 | 5 | <5.2 | 11 | <5.1 | 20 | 32 | 4.7 | 40 | <2.8 | 32 | 80 | <5.1 | <3 | 0 | 1583 | <2.9 | 0 | 80
NC(=O)c1ncn([C@@H]2O[C@H](CO)[C@@H](O)[C@H]2O)n1 [RIBAVIRIN] | 100 | >21 | 11 | 5.9 | 11 | <5 | 20 | 70 | 5 | 20 | <2.8 | 53 | 40 | <3.5 | <3 | 20 | 24 | <2.8 | 40 | 60
